Reference: ChEMBL document CHEMBL1132904, “'Double-Drugs'--a new class of prodrug form of an HIV protease inhibitor conjugated with a reverse transcriptase inhibitor by a spontaneously cleavable linker” (Bioorg Med Chem Lett, 2000)
Converted amounts (≈) assume the structure as drawn. The source made the active and inactive calls. The calls are words filed in the database; no cut-off is given here.

How the values were obtained:
[1] = target: Human immunodeficiency virus type 1 protease (Human immunodeficiency virus 1) (UniProt Q72874); assay: Inhibitory activity against HIV protease; Active
[2] = target: Human immunodeficiency virus type 1 protease (Human immunodeficiency virus 1, UniProt Q72874); assay: Inhibitory activity against HIV-1 IIIB/CEM-SS protease
[3] = test system: MOLT-4; assay: Compound was evaluated for anti-HIV activity against HIV-1Lal inoculated with Molt-4 cells; format: functional, cell-based; settings: Homo sapiens
Outline: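 HIV-1 LAI (100 TCID50) was inoculated together with 4-fold serial dilutions of compound onto Molt-4 cells at 5000 cells/well. Cultures were kept 7 days. Surviving cells were quantified by WST-8 assay, and EC50 was calculated from the ratios of surviving cells.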

[4] = target: Human immunodeficiency virus type 1 protease (Human immunodeficiency virus 1) (UniProt Q72874); assay: Compound was evaluated for the percentage inhibition of HIV protease at 5 uM
[5] = test system: Human immunodeficiency virus 1; assay: Relative potency of compound to that of AZT was determined
[6] = Water solubility by RP-HPLC; format: ADME
Outline: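 Aliquots of compound solutions were injected onto HPLC. Dissolved concentration was determined by comparison of peak area.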

[7] = Therapeutic index was determined; settings: read-out: Therapeutic index

Row | Activity [1] | EC50 [3] [nM] | Compound | further results
1 | Active |  | Cc1cccc(C)c1OCC(=O)N[C@@H](Cc1ccccc1)[C@H](OC(=O)CCC(=O)O)C(=O)N1CSC(C)(C)[C@H]1C(=O)NC(C)(C)C | 
2 | Active |  | Cc1ccccc1CNC(=O)[C@H]1N(C(=O)[C@H](O)[C@@H](Cc2ccccc2)NC(=O)CC(C)(C)C(=O)OCC2OC(n3cc(C)c(=O)[nH]c3=O)CC2N=[N+]=[N-])CSC1(C)C (stereo partly drawn) | 
3 |  |  | Cc1cccc(C)c1OCC(=O)N[C@@H](Cc1ccccc1)[C@H](OC(=O)CCC(=O)OCC1OC(n2cc(C)c(=O)[nH]c2=O)CC1N=[N+]=[N-])C(=O)N1CSC(C)(C)[C@H]1C(=O)NC(C)(C)C (stereo partly drawn) | EC50 [2]: 189 nM
4 |  | 3.4 | Cc1cccc(C)c1OCC(=O)N[C@@H](Cc1ccccc1)[C@H](OC(=O)CCCC(=O)NCCC(=O)OCC1OC(n2cc(C)c(=O)[nH]c2=O)CC1N=[N+]=[N-])C(=O)N1CSC(C)(C)[C@H]1C(=O)NC(C)(C)C (stereo partly drawn) | inhibition [4]: 12%; Relative potency [5]: 1.8; solubility [6]: 235 µg/mL (≈ 237 µM)
5 |  | 6.2 | Cc1cn([C@H]2C[C@H](N=[N+]=[N-])[C@@H](CO)O2)c(=O)[nH]c1=O [ZIDOVUDINE] | 
6 |  | 0.1 | Cc1cccc(C)c1OCC(=O)N[C@@H](Cc1ccccc1)[C@H](OC(=O)CCCC(=O)NCC(=O)OCC1OC(n2cc(C)c(=O)[nH]c2=O)CC1N=[N+]=[N-])C(=O)N1CSC(C)(C)[C@H]1C(=O)NC(C)(C)C (stereo partly drawn) [KNI-1039] | inhibition [4]: 55%; Relative potency [5]: 62; selectivity ratio [7]: > 2000; solubility [6]: 371 µg/mL (≈ 380 µM)
7 |  | 5.3 | Cc1cccc(C)c1OCC(=O)N[C@@H](Cc1ccccc1)[C@H](OC(=O)CCC(=O)NCC(=O)OCC1OC(n2cc(C)c(=O)[nH]c2=O)CC1N=[N+]=[N-])C(=O)N1CSC(C)(C)[C@H]1C(=O)NC(C)(C)C (stereo partly drawn) [KNI-1038] | inhibition [4]: 37%; Relative potency [5]: 1.2; solubility [6]: 290 µg/mL (≈ 301 µM)
8 | Active |  | Cc1cn(C2CC(N=[N+]=[N-])C(COC(=O)CN)O2)c(=O)[nH]c1=O (stereo not drawn) | 
9 | Active |  | Cc1cccc(C)c1OCC(=O)N[C@@H](Cc1ccccc1)[C@H](OC(=O)CCCC(=O)O)C(=O)N1CSC(C)(C)[C@H]1C(=O)NC(C)(C)C | 
10 |  | 92 | Cc1cccc(C)c1OCC(=O)N[C@@H](Cc1ccccc1)[C@H](O)C(=O)N1CSC(C)(C)[C@H]1C(=O)NC(C)(C)C | 
11 |  | 1 | Cc1cccc(C)c1OCC(=O)N[C@@H](Cc1ccccc1)[C@H](OC(=O)CCC(=O)NCCC(=O)OCC1OC(n2cc(C)c(=O)[nH]c2=O)CC1N=[N+]=[N-])C(=O)N1CSC(C)(C)[C@H]1C(=O)NC(C)(C)C (stereo partly drawn) [KNI-1046] | inhibition [4]: 7%; Relative potency [5]: 6.2; solubility [6]: 373 µg/mL (≈ 382 µM)
12 | Active |  | Cc1cn(C2CC(N=[N+]=[N-])C(COC(=O)CCN)O2)c(=O)[nH]c1=O (stereo not drawn) | 
13 | Active |  | Cc1ccccc1CNC(=O)[C@H]1N(C(=O)[C@@H](O)[C@H](Cc2ccccc2)NC(=O)CC(C)(C)C(=O)O)CSC1(C)C | 
14 | Active |  | CC(C)(C)NC(=O)[C@H]1N(C(=O)[C@@H](O)[C@H](Cc2ccccc2)NC(=O)CC(C)(C)C(=O)O)CSC1(C)C | 
15 | Active |  | Cc1cn(C2CC(N=[N+]=[N-])C(COC(=O)C(C)(C)CC(=O)N[C@H](Cc3ccccc3)[C@@H](O)C(=O)N3CSC(C)(C)[C@H]3C(=O)NC(C)(C)C)O2)c(=O)[nH]c1=O (stereo partly drawn) | 
